From ChEMBL document CHEMBL4270650, “Discovery of novel human inosine 5'-monophosphate dehydrogenase 2 (hIMPDH2) inhibitors as potential anticancer agents” (Eur J Med Chem, 2018)
In brackets after ≈: the same amount, converted by molar mass. Counter-ions that a name gives are not always drawn. Activity calls are given as the source filed them. The rule behind the calls is not given here.

Experiments:
[1] = target: T1, Inosine-5'-monophosphate dehydrogenase 2 (Homo sapiens, UniProt P12268); experiment: Inhibition of human IMPDH2 using IMP at 10 uM as substrate in presence of NAD+ after 30 mins relative to control
Outline: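 Purchased purified hIMPDH2, 0.15 mU/well, in 100 mM Tris-HCl pH 8.6, 100 mM KCl, 5 mM DTT and 4% v/v DMSO. Started with 0.2 mM IMP plus 0.2 mM NAD+ and run 30 min at 37 °C. NADH read at 340 nm. Screen at 10 µM gave % inhibition.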

[2] = target: T1, Inosine-5'-monophosphate dehydrogenase 2; experiment: Inhibition of human IMPDH2 using IMP as substrate in presence of NAD+ after 30 mins
Outline: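 Purchased purified hIMPDH2, 0.15 mU/well, in 100 mM Tris-HCl pH 8.6, 100 mM KCl, 5 mM DTT and 4% v/v DMSO. Started with 0.2 mM IMP plus 0.2 mM NAD+ and run 30 min at 37 °C. NADH read at 340 nm.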

MDA-MB-231 [3] = experiment: Cytotoxicity against human MDA-MB-231 cells assessed as reduction in cell viability after 48 hrs by MTT assay; format: functional, cell-based; details: MDA-MB-231, 48 h
Outline: (§1)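 Cells grown in DMEM with 10% FBS and penicillin-streptomycin at 37 °C, 5% CO2. Seeded at 10,000 (MDA-MB-231), 8,000 (DU145) or 5,000 (U87 MG) cells/well. Treated 24 hr later with 0.01–100 µM, each dilution in triplicate, DMSO vehicle. After 48 hr, MTT (5 mg/mL) for 4 hr, formazan dissolved in DMSO. Absorbance read at 540 nm with 630 nm background. IC50 taken from mean of triplicate readings.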

[4] = Octanol-buffer partition coefficient, log D of the compound at pH 7.4 after 2 hrs by HPLC analysis; format: physicochemical
Outline: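 DMSO stock added to pre-saturated 1:1 1-octanol/pH 7.4 buffer and shaken 2 hr at 37 °C, 200 rpm. Phases separated and each quantified by HPLC on a C18 column with isocratic acetonitrile:water 80:20 at 1 mL/min. logD7.4 taken from the octanol-to-buffer concentration ratio.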

[5] = Cytotoxicity against human PBMC assessed as cell viability at 10 uM after 48 hrs by MTT assay relative to control; format: cell-based; details: read-out: Activity
[6] = Cytotoxicity against mouse NIH/3T3 cells assessed as cell viability at 100 uM after 48 hrs by MTT assay relative to control; format: cell-based, NIH3T3; details: read-out: Activity
Outline: (§2)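 NIH-3T3 mouse embryonic fibroblasts grown in DMEM with 10% FBS and penicillin-streptomycin at 37 °C, 5% CO2. Seeded at 10,000 cells/well and dosed after 24 hr, DMSO vehicle, triplicate wells. After 48 hr exposure, MTT (5 mg/mL) added for 4 hr and formazan dissolved in DMSO. Absorbance read at 540/630 nm. Viability expressed as % of control, mean ± SD.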

U-87 MG [7] = experiment: Potency index, ratio of mycophenolic acid IC50 to compound IC50 for cytotoxicity against human U87MG cells; format: functional, U-87MG ATCC
[8] = Solubility in pH 7.4 sodium phosphate buffer after 2 hrs by HPLC analysis; format: physicochemical; details: read-out: -log(solubility) (converted)
Outline: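 DMSO stock diluted 1:100 into 50 mM sodium phosphate, pH 7.4, and shaken 2 hr at 37 °C, 200 rpm. Centrifuged 20 min at 4000 rpm; supernatant diluted 1:1 with acetonitrile and filtered. Quantified by C18 HPLC (acetonitrile:water 80:20, isocratic) against a calibration curve of 0.78–100 µM made in 1:1 buffer/acetonitrile.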

[9] = Cytotoxicity against mouse NIH/3T3 cells assessed as cell viability at 10 uM after 48 hrs by MTT assay relative to control; format: cell-based, NIH3T3; details: read-out: Activity; outline: as §2
DU-145 [10] = experiment: Cytotoxicity against human DU145 cells assessed as reduction in cell viability after 48 hrs by MTT assay; format: functional, cell-based; details: DU-145, 48 h; outline: as §1
U-87 MG [11] = experiment: Cytotoxicity against human U87MG cells assessed as reduction in cell viability after 48 hrs by MTT assay; format: functional, cell-based, U-87MG ATCC; outline: as §1
MDA-MB-231 [12] = experiment: Potency index, ratio of mycophenolic acid IC50 to compound IC50 for cytotoxicity against human MDA-MB-231 cells; format: functional
DU-145 [13] = experiment: Potency index, ratio of mycophenolic acid IC50 to compound IC50 for cytotoxicity against human DU145 cells; format: functional

SMILES: O=C(COc1ccc(C(=O)/C=C/c2cccs2)cc1)Nc1ccc2c(c1)COC2=O
- inhibition [1]: 76.3%
- IC50 [2]: 4.54 µM

SMILES: CCOc1ccc(/C=C/C(=O)c2ccc(OCC(=O)Nc3ccc4c(c3)COC4=O)cc2)cc1
- inhibition [1]: 65.5%

SMILES: O=C(COc1ccc(C(=O)/C=C/c2ccco2)cc1)Nc1ccc2c(c1)COC2=O
- inhibition [1]: 57.3%

SMILES: O=C(COc1ccc(C(=O)/C=C/c2c(F)cccc2F)cc1)NCc1ccc2c(c1)OCO2
- inhibition [1]: inactive

SMILES: CCCOc1ccc(/C=C/C(=O)c2ccc(OCC(=O)Nc3ccc4c(c3)COC4=O)cc2)cc1
- inhibition [1]: 60.1%

SMILES: COc1ccc(NC(=O)COc2ccc(C(=O)/C=C/c3ccc(Cl)cc3)cc2)cc1OC
- inhibition [1]: 30.1%

SMILES: COc1ccc(/C=C/C(=O)c2ccc(OCC(=O)NCc3ccc4c(c3)OCO4)cc2)cc1
- inhibition [1]: inactive

SMILES: COc1ccc(NC(=O)COc2ccc(C(=O)/C=C/c3cccs3)cc2)cc1OC
- inhibition [1]: 24.5%

SMILES: O=C(COc1ccc(C(=O)/C=C/c2c(F)cccc2F)cc1)Nc1ccc2c(c1)COC2=O
- IC50 (MDA-MB-231 [3]): 2.41 µM
- inhibition [1]: 94.2%
- logD at 2 h [4]: 2.99
- viability at 48 h, 10 µM [5]: 77%
- viability at 48 h, 100 µM [6]: 70.2%
- IC50 [2]: 0.36 µM
- Ratio IC50 (U-87 MG [7]): 3
- solubility at 2 h [8]: 1.55 µM (≈ 0.696 µg/mL)
- viability at 48 h, 10 µM [9]: 98.5%
- IC50 (DU-145 [10]): 1.9 µM
- IC50 (U-87 MG [11]): 3.67 µM

SMILES: COc1ccc(/C=C/C(=O)c2cccc(OCC(=O)Nc3ccc(OC)c(OC)c3)c2)cc1OC
- inhibition [1]: 23.3%

SMILES: O=C(COc1ccc(/C=C/C(=O)c2ccc(F)cc2)cc1)Nc1ccc2c(c1)COC2=O
- IC50 (MDA-MB-231 [3]): 5.42 µM
- inhibition [1]: 87.9%
- viability at 48 h, 100 µM [6]: 80.2%
- IC50 [2]: 0.57 µM
- viability at 48 h, 10 µM [9]: 90.3%
- IC50 (DU-145 [10]): 6.88 µM
- IC50 (U-87 MG [11]): 6.05 µM

SMILES: O=C(COc1ccc(C(=O)/C=C/c2ccc(Cl)cc2)cc1)Nc1ccc2c(c1)COC2=O
- inhibition [1]: 62.1%

SMILES: COc1ccc(NC(=O)COc2ccc(C(=O)/C=C/c3ccccc3Cl)cc2)cc1OC
- inhibition [1]: 25.7%

SMILES: COc1ccc(/C=C/C(=O)c2ccc(OCC(=O)Nc3ccc4c(c3)COC4=O)cc2)cc1OC
- inhibition [1]: 65.5%

SMILES: CCOc1ccc(/C=C/C(=O)c2ccc(OCC(=O)NCc3ccc4c(c3)OCO4)cc2)cc1
- inhibition [1]: inactive

SMILES: COc1ccc(/C=C/C(=O)c2ccc(OCC(=O)NCc3ccc4c(c3)OCO4)cc2)cc1OC
- inhibition [1]: inactive

SMILES: COc1cc(/C=C/C(=O)c2cccc(OCC(=O)Nc3ccc4c(c3)COC4=O)c2)cc(OC)c1OC
- inhibition [1]: 63.7%

SMILES: COc1c(C)c2c(c(O)c1C/C=C(\C)CCC(=O)O)C(=O)OC2 [MYCOPHENOLIC ACID]
- IC50 (MDA-MB-231 [3]): 4.38 µM
- viability at 48 h, 10 µM [5]: 63%
- viability at 48 h, 100 µM [6]: 40.7%
- viability at 48 h, 10 µM [9]: 65.2%
- IC50 (DU-145 [10]): 2.94 µM
- IC50 (U-87 MG [11]): 10.7 µM

SMILES: O=C(COc1ccc(C(=O)/C=C/c2ccc([N+](=O)[O-])cc2)cc1)Nc1ccc2c(c1)COC2=O
- inhibition [1]: 63.2%

SMILES: COc1cc(/C=C/C(=O)c2ccc(OCC(=O)Nc3ccc4c(c3)COC4=O)cc2)cc(OC)c1OC
- inhibition [1]: 71.3%
- IC50 [2]: 7.38 µM

SMILES: O=C(COc1ccc(C(=O)/C=C/c2ccc(OCc3ccc(Cl)cc3)cc2)cc1)Nc1ccc2c(c1)COC2=O
- inhibition [1]: 39.1%

SMILES: COc1cccc(/C=C/C(=O)c2ccc(OCC(=O)Nc3ccc(OC)c(OC)c3)cc2)c1
- inhibition [1]: 28.8%

SMILES: COc1cccc(/C=C/C(=O)c2ccc(OCC(=O)Nc3ccc4c(c3)COC4=O)cc2)c1
- IC50 (MDA-MB-231 [3]): 3.42 µM
- inhibition [1]: 91.5%
- viability at 48 h, 100 µM [6]: 62.6%
- IC50 [2]: 0.36 µM
- viability at 48 h, 10 µM [9]: 87.1%
- IC50 (DU-145 [10]): 2.55 µM
- IC50 (U-87 MG [11]): 5.75 µM

SMILES: O=C(COc1ccc(C(=O)/C=C/c2ccc(OCc3ccccc3)cc2)cc1)Nc1ccc2c(c1)COC2=O
- inhibition [1]: 52.2%

SMILES: CCCCOc1ccc(/C=C/C(=O)c2ccc(OCC(=O)Nc3ccc4c(c3)COC4=O)cc2)cc1
- inhibition [1]: 57.7%

SMILES: COc1cc(C(=O)/C=C/c2cc(OC)c(OC)c(OC)c2)ccc1OCC(=O)Nc1ccc2c(c1)COC2=O
- inhibition [1]: 19.9%

SMILES: O=C(COc1ccc(C(=O)/C=C/c2ccccc2Cl)cc1)Nc1ccc2c(c1)COC2=O
- inhibition [1]: 59.5%

SMILES: COc1ccc(NC(=O)COc2ccc(C(=O)/C=C/c3c(F)cccc3F)cc2)cc1OC
- inhibition [1]: 35.9%

SMILES: COc1cc(/C=C/C(=O)c2ccc(OCC(=O)NCc3ccc4c(c3)OCO4)cc2)cc(OC)c1OC
- inhibition [1]: inactive

SMILES: COc1ccc(/C=C/C(=O)c2ccc(OCC(=O)Nc3ccc4c(c3)COC4=O)cc2)cc1
- IC50 (MDA-MB-231 [3]): 3.03 µM
- inhibition [1]: 95.6%
- viability at 48 h, 10 µM [5]: 86%
- viability at 48 h, 100 µM [6]: 63.7%
- IC50 [2]: 0.66 µM
- viability at 48 h, 10 µM [9]: 90.9%
- IC50 (DU-145 [10]): 2.13 µM
- IC50 (U-87 MG [11]): 4.9 µM

SMILES: COc1ccc(/C=C/C(=O)c2ccc(OCC(=O)Nc3ccc(OC)c(OC)c3)cc2)cc1
- inhibition [1]: 33.6%

SMILES: O=C(COc1ccc(C(=O)/C=C/c2ccc(OCc3ccc(Cl)cc3Cl)cc2)cc1)Nc1ccc2c(c1)COC2=O
- inhibition [1]: 36.7%

SMILES: O=C(COc1ccc(C(=O)/C=C/c2ccccc2)cc1)Nc1ccc2c(c1)COC2=O
- inhibition [1]: 79.1%
- IC50 [2]: 0.79 µM

SMILES: COc1ccc(/C=C/C(=O)c2cccc(OCC(=O)Nc3ccc4c(c3)COC4=O)c2)cc1OC
- inhibition [1]: 57%

SMILES: CCOc1ccc(/C=C/C(=O)c2ccc(OCC(=O)Nc3ccc(OC)c(OC)c3)cc2)cc1
- inhibition [1]: 63.5%

SMILES: COc1ccc(NC(=O)COc2ccc(C(=O)/C=C/c3ccco3)cc2)cc1OC
- inhibition [1]: 21.3%

SMILES: COc1cccc2c1C(=O)c1c(O)c3c(c(O)c1C2=O)C[C@@](O)(C(=O)CO)C[C@@H]3O[C@H]1C[C@H](N)[C@H](O)[C@H](C)O1 [DOXORUBICIN HYDROCHLORIDE]
- IC50 (MDA-MB-231 [3]): 0.54 µM
- viability at 48 h, 100 µM [6]: 6.73%
- viability at 48 h, 10 µM [9]: 15.6%
- IC50 (DU-145 [10]): 0.21 µM
- IC50 (U-87 MG [11]): 0.11 µM

SMILES: O=C(COc1cccc(C(=O)/C=C/c2ccccc2)c1)Nc1ccc2c(c1)COC2=O
- IC50 (MDA-MB-231 [3]): 1.1 µM
- inhibition [1]: 93.7%
- logD at 2 h [4]: 2.79
- viability at 48 h, 100 µM [6]: 67.6%
- IC50 [2]: 0.43 µM
- Ratio IC50 (MDA-MB-231 [12]): 4
- Ratio IC50 (DU-145 [13]): 1.7
- solubility at 2 h [8]: 1.55 µM (≈ 0.64 µg/mL)
- viability at 48 h, 10 µM [9]: 96.7%
- IC50 (DU-145 [10]): 1.75 µM
- IC50 (U-87 MG [11]): 3.97 µM

SMILES: COc1ccc(NC(=O)COc2ccc(C(=O)/C=C/c3cc(OC)c(OC)c(OC)c3)cc2)cc1OC
- inhibition [1]: 20.6%
